Results from ChEMBL document CHEMBL1155223, “2-Phenylpyrazolo[4,3-d]pyrimidin-7-one as a new scaffold to obtain potent and selective human A3 adenosine receptor antagonists: new insights into the receptor-antagonist recognition” (J Med Chem, 2009).

Tests used:
[1] = target: T1, Adenosine receptor A3 (Homo sapiens) (UniProt P0DMS8); experiment: Inhibition of [125I]AB-MECA binding to human cloned adenosine A3 receptor expressed in CHO cells at 1 uM after 120 mins by scintillation counting; type: cell-based
T1 sequence (whole entry): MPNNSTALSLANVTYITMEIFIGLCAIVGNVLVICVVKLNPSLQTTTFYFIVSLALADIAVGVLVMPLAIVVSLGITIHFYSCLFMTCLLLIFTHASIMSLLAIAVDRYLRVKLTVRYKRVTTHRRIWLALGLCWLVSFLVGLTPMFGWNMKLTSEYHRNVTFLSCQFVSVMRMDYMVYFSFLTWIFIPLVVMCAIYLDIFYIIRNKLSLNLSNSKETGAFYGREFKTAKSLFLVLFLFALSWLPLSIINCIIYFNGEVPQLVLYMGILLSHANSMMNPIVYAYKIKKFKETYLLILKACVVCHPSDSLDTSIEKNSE
Summary of the method: (§1)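 hA3 CHO membranes (50 μg protein) incubated with [125I]AB-MECA 0.5 nM in 50 mM Tris-HCl, 10 mM MgCl2, 1 mM EDTA, pH 7.4, 120 min at 4 °C; six to eight ligand concentrations. Nonspecific binding with 1 μM AB-MECA. Ki via Cheng–Prusoff, mean ± SEM of four assays in duplicate; percent inhibition given at 1 μM.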

[2] = target: T2, Adenosine receptor A1 (Homo sapiens) (UniProt P30542); experiment: Inhibition of [125I]DPCPX binding to human cloned adenosine A1 receptor expressed in CHO cells at 1 uM after 120 mins by scintillation counting; type: cell-based; conditions: in the assay text read “[3H]DPCPX” for “[125I]DPCPX”
T2 sequence (whole entry): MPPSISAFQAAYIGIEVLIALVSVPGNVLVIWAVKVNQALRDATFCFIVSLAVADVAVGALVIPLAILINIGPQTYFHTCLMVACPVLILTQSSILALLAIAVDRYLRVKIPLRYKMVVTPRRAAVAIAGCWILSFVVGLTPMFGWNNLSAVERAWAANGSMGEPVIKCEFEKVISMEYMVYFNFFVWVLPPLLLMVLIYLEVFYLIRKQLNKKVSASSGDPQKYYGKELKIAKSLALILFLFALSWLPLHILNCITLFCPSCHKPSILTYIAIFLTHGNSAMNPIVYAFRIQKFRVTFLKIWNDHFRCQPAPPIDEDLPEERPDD
Summary of the method: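 Membranes from hA1 CHO (50 μg protein) with [3H]DPCPX 1 nM, 50 mM Tris-HCl pH 7.4, 120 min at 25 °C; nonspecific binding defined by 10 μM CHA. Percent inhibition at 1 μM test compound.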

[3] = target: Adenosine receptor A2a (Homo sapiens) (UniProt P29274); experiment: Inhibition of [125I]Z241385 binding to human cloned adenosine A2A receptor expressed in CHO cells at 1 uM after 120 mins by scintillation counting; type: cell-based
[4] = target: T3, Adenosine receptor A2b (Homo sapiens) (UniProt P29275); experiment: Antagonist activity at human adenosine A2B receptor expressed in CHO cells assessed as inhibition of NECA-stimulated [3H]cAMP production at 1 uM by scintillation counting; type: functional, cell-based
T3 sequence (whole entry): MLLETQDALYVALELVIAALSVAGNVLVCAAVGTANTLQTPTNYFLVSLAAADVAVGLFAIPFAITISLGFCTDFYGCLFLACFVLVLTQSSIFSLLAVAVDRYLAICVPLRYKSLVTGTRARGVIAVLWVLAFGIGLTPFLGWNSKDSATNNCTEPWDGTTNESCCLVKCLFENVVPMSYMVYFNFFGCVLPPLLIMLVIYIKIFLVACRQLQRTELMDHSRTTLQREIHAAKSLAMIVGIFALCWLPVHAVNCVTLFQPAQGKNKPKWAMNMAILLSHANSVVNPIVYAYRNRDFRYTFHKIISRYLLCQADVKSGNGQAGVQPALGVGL
Summary of the method: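 Suspended CHO cells stably expressing hA2B (1 × 10⁶ cells/assay) in buffer with adenosine deaminase 2 IU/mL and Ro 20-1724, preincubated 10 min at 37 °C, pH 7.4. Stimulated with NECA 200 nM; compound at 1 μM; percent inhibition reported. Stopped with cold 6% TCA, ether-extracted, cAMP quantified by [3H]cAMP competition with beef adrenal binding protein.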

Adenosine receptor A3 [5] = target: T4, Adenosine receptor A3 (Homo sapiens, UniProt P0DMS8); experiment: Antagonist activity at human cloned adenosine A3 receptor expressed in CHO cells assessed as inhibition of Cl-IB-MECA-inhibited [3H]cAMP production by scintillation counting; type: functional, cell-based
T4 sequence (P0DMS8 whole entry): T1 sequence (whole entry)
Summary of the method: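 hA3-transfected CHO cells (1 × 10⁶ cells/assay), preincubated 10 min at 37 °C with adenosine deaminase 2 IU/mL plus Ro 20-1724, pH 7.4; forskolin 1 μM and Cl-IB-MECA 100 nM present. Stopped with cold 6% TCA; cAMP measured by [3H]cAMP binding-protein competition. IC50 from sigmoid nonlinear regression, mean ± SEM of four experiments; single-point data at 1 μM as percent inhibition.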

Adenosine receptor A3 [6] = target: T4, Adenosine receptor A3; experiment: Displacement of [125I]AB-MECA from human cloned adenosine A3 receptor expressed in CHO cells after 120 mins by scintillation counting; type: cell-based; summary of the method: as §1
[7] = target: T1, Adenosine receptor A3 (Homo sapiens); conditions: CHO, 1 uM

Adenosine receptor A2a (Homo sapiens), sequence (P29274 whole entry): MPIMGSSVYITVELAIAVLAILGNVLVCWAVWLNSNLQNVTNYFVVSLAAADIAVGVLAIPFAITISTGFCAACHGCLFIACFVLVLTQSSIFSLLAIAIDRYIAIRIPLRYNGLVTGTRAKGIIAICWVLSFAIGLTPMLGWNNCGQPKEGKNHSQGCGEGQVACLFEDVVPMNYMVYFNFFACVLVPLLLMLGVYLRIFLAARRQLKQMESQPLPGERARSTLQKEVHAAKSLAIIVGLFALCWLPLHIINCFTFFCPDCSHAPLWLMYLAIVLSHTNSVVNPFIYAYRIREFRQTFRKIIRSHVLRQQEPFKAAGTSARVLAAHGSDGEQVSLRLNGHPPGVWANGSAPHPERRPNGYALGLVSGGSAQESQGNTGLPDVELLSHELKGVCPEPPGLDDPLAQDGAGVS

Compound	inhibition [1]	inhibition [2]	inhibition [3]	inhibition [4]	IC50 (Adenosine receptor A3 [5])	Ki (Adenosine receptor A3 [6])	inhibition [7]
COc1ccc(-n2cc3nc(-c4ccccc4)[nH]c(=O)c3n2)cc1	16%	1%	1%	5%			
COc1ccc(-n2cc3nc(Cc4ccccc4)[nH]c(=O)c3n2)cc1		10%	1%	4%	850 nM	250 nM	
COc1ccc(-n2cc3nc[nH]c(=O)c3n2)cc1		2%	1%	3%	270 nM	54 nM	
Cc1cccc(-n2cc3nc(C)[nH]c(=O)c3n2)c1		4%	1%	2%	354 nM	72 nM	
Nc1nc(NCCc2ccc(O)cc2)nc2nc(-c3ccco3)nn12	5%						2%
COc1ccc(-n2cc3nc(C)[nH]c(=O)c3n2)cc1		5%	1%	2%	5.2 nM	1.2 nM	
CCc1nc2cn(-c3ccccc3)nc2c(=O)[nH]1		11%	6%	1%	245 nM	52 nM	
Cc1nc2cn(-c3ccccc3)nc2c(=O)[nH]1		9%	1%	2%	87 nM	16 nM	
Cc1ccc(-n2cc3nc(C)[nH]c(=O)c3n2)cc1		1%	1%	4%	46 nM	10 nM	
O=c1[nH]cnc2cn(-c3ccccc3)nc12		1%	1%	3%	725 nM	185 nM	
CCc1nc2cn(-c3ccc(OC)cc3)nc2c(=O)[nH]1		1%	1%	5%	63 nM	14 nM	
O=c1[nH]c(=O)c2nn(-c3ccccc3)cc2[nH]1	12%	4%	5%	2%			
O=c1[nH]c(-c2ccccc2)nc2cn(-c3ccccc3)nc12	10%	22%	10%	4%			
O=c1[nH]c(Cc2ccccc2)nc2cn(-c3ccccc3)nc12		11%	1%	4%		900 nM	6%
